Experimental findings from ChEMBL document CHEMBL1687720 (Antimicrob Agents Chemother, 2009) are described below.

The subject of assay [1] is Plasmodium falciparum. In words: Antiplasmodial activity against chloroquine-resistant Plasmodium falciparum K1 in presence of pyrimethamine. The assay is classed as functional.
The target in assay [2] is T1, Glutathione reductase, mitochondrial (Homo sapiens) (UniProt P00390).
T1 sequence (whole entry): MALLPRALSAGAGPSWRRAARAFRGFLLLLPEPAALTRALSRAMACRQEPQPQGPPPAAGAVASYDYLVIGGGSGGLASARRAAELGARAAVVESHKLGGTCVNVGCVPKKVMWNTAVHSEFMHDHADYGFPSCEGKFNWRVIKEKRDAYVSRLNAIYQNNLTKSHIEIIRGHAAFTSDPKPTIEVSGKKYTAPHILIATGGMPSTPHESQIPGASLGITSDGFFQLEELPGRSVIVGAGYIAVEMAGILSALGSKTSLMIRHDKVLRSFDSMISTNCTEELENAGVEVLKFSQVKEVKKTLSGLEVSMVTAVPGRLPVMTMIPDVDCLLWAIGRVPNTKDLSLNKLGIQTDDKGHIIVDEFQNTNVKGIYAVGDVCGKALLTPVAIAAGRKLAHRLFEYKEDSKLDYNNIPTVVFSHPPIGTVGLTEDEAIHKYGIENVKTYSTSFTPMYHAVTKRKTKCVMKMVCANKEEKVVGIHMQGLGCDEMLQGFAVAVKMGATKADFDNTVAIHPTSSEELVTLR
As to the kind of experiment: Inhibition of glutathione reductase in human A549 cells assessed as enzyme activity at 315 µM after 24 hrs relative to untreated control. Also on record: scale not given: the % may be the effect or the level left.

In the next assay the test system is A549. As to the kind of experiment: Inhibition of glutathione S-transferase in human A549 cells assessed as enzyme activity at 158 µM after 24 hrs relative to untreated control. Also on record: scale not given: the % may be the effect or the level left.
For a further assay, the target named is Thioredoxin reductase (Homo sapiens, UniProt Q16881+Q9NNW7+Q86VQ6). In words: Inhibition of thioredoxin reductase in human A549 cells assessed as enzyme activity at 315 µM after 24 hrs by DTNB assay relative to untreated control. Details: scale not given: the % may be the effect or the level left.
Assay [3] has as its system Plasmodium falciparum. In words: Downregulation of glutathione reductase mRNA level in Plasmodium falciparum 3D7 trophozoites at 126 nM after 18 hrs by RT-qPCR analysis relative to untreated control. The assay is classed as functional. In outline: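 P. falciparum 3D7 trophozoites are exposed to 126 nM compound for 12, 15 or 18 h, then harvested by saponin lysis at 37°C. RNA is extracted and reverse-transcribed, and transcripts are quantified by real-time PCR in quadruplicate. Analysis uses ΔΔCT with 18S rRNA as reference (LDH also checked), expressed as % of untreated control.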
A general note: Quantitative PCR measures a nucleic acid by following its amplification.

Regarding `O=c1oc2c(O)c(O)cc3c(=O)oc4c(O)c(O)cc1c4c23` [ELLAGIC ACID], the FIC50 with Plasmodium falciparum [1] is recorded as 1.
As for `O=c1oc2c(O)c(O)c(O)c3c(=O)oc4c(O)c(O)cc1c4c23` [FLAVELLAGIC ACID], the Activity is 119% in assay [2], 99% in the assay with A549 and 115% on Thioredoxin reductase.
In the assay with Plasmodium falciparum [3], `O=c1oc2c(O)c(O)c(O)c3c(=O)oc4c(O)c(O)c(O)c1c4c23` [CORULEOELLAGIC ACID] displayed an Activity of 62%.
